Data reported in ChEMBL document CHEMBL4177526, “Discovery and structure activity relationship of the first potent cryptosporidium FIKK kinase inhibitor” (Bioorg Med Chem, 2017).
Activity calls are given as the source filed them. The calls are words filed in the database; no cut-off is given here.

Key:
[1] = Inhibition of recombinant Cryptosporidium parvum FIKK using RRRAPSFYRK peptide as substrate by NADH coupled LDH-PK ATPase assay
[2] = Inhibition of Cryptosporidium parvum CDPK1 using PLARTLSVAGLPGKK peptide as substrate by NADH coupled LDH-PK ATPase assay
Method in brief: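 NADH-coupled LDH-PK ATPase read-out with 1.2 nM recombinant CpCDPK1, 0.25 mM ATP, 0.1 mM Syntide 2.0 peptide and 2 mM CaCl2. Inhibitors were made as 10 mM DMSO stocks and tested in 2-fold serial dilutions. IC50 is the average of triplicate experiments.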

[3] = target: Calcium/calmodulin-dependent protein kinase with a kinase domain and 4 calmodulin like EF hands (Cryptosporidium parvum (strain Iowa II)) (UniProt Q5CYL9); assay: Inhibition of Cryptosporidium parvum Iowa II calcium/calmodulin-dependent protein kinase with a kinase domain and 4 calmodulin like EF hands assessed as change in melting temperature by DSLS method
[4] = target: Calcium-dependent protein kinase 2 (Cryptosporidium parvum) (UniProt Q6S4V9); assay: Inhibition of Cryptosporidium parvum calcium-dependent protein kinase 2 assessed as change in melting temperature by DSLS method
[5] = target: Cgd5_820 protein (Cryptosporidium parvum) (UniProt F0X4H1); assay: Inhibition of Cryptosporidium parvum calcium/calmodulin dependent protein kinase with a kinase domain and 4 calmodulin like EF hands assessed as change in melting temperature by DSLS method
[6] = target: Calcium/calmodulin-dependent protein kinase with a kinase domain and 2 calmodulin-like EF hands (Cryptosporidium parvum (strain Iowa II)) (UniProt Q5CZ29); assay: Inhibition of Cryptosporidium parvum Iowa II calcium/calmodulin-dependent protein kinase with a kinase domain and 2 calmodulin-like EF hands assessed as change in melting temperature by DSLS method
Cryptosporidium parvum [7] = assay: Inhibition of Cryptosporidium parvum CDPK6 assessed as change in melting temperature by DSLS method
[8] = test system: Cryptosporidium parvum Iowa II; assay: Inhibition of Cryptosporidium parvum Iowa II cyclin-dependent kinase 3 assessed as change in melting temperature by DSLS method
[9] = target: Cell division control protein 28, putative (Cryptosporidium parvum (strain Iowa II)) (UniProt A3FPL9); assay: Inhibition of Cryptosporidium parvum Iowa II cell division control protein 28 assessed as change in melting temperature by DSLS method
[10] = test system: Cryptosporidium parvum Iowa II; assay: Inhibition of Cryptosporidium parvum Iowa II glycogen synthase kinase assessed as change in melting temperature by DSLS method
[11] = test system: Cryptosporidium parvum Iowa II; assay: Inhibition of Cryptosporidium parvum Iowa II Serine/threonine-protein kinase Nek2 assessed as change in melting temperature by DSLS method
[12] = target: Mitogen-activated protein kinase (Cryptosporidium parvum (strain Iowa II)) (UniProt A3FQ79); assay: Inhibition of Cryptosporidium parvum Iowa II mitogen-activated protein kinase assessed as change in melting temperature by DSLS method
[13] = test system: Cryptosporidium parvum Iowa II; assay: Inhibition of Cryptosporidium parvum Iowa II calcium/calmodulin-dependent protein kinase assessed as change in melting temperature by DSLS method
[14] = target: Calcium/calmodulin-dependent protein kinase with a kinase domain and 4 calmodulin like EF hands (Cryptosporidium parvum (strain Iowa II), UniProt Q5CYL9); assay: Inhibition of Cryptosporidium parvum Iowa II calcium/calmodulin-dependent protein kinase with a kinase domain and 4 calmodulin like EF hands
[15] = target: Calcium-dependent protein kinase 2 (Cryptosporidium parvum, UniProt Q6S4V9); assay: Inhibition of Cryptosporidium parvum calcium-dependent protein kinase 2
Cgd5_820 protein = Cgd5_820 protein (Cryptosporidium parvum, UniProt F0X4H1); assay: Inhibition of Cryptosporidium parvum calcium/calmodulin dependent protein kinase with a kinase domain and 4 calmodulin like EF hands
[16] = target: Calcium/calmodulin-dependent protein kinase with a kinase domain and 2 calmodulin-like EF hands (Cryptosporidium parvum (strain Iowa II), UniProt Q5CZ29); assay: Inhibition of Cryptosporidium parvum Iowa II calcium/calmodulin-dependent protein kinase with a kinase domain and 2 calmodulin-like EF hands
[17] = Inhibition of Cryptosporidium parvum CDPK6
[18] = Inhibition of Cryptosporidium parvum Iowa II cyclin-dependent kinase 3
[19] = target: Cell division control protein 28, putative (Cryptosporidium parvum (strain Iowa II), UniProt A3FPL9); assay: Inhibition of Cryptosporidium parvum Iowa II cell division control protein 28
[20] = Inhibition of Cryptosporidium parvum Iowa II glycogen synthase kinase
[21] = Inhibition of Cryptosporidium parvum Iowa II serine/threonine-protein kinase Nek2
[22] = target: Mitogen-activated protein kinase (Cryptosporidium parvum (strain Iowa II), UniProt A3FQ79); assay: Inhibition of Cryptosporidium parvum Iowa II mitogen-activated protein kinase
[23] = Inhibition of Cryptosporidium parvum Iowa II ser/Thr protein kinase FIKK
[24] = Inhibition of Cryptosporidium parvum Iowa II calcium/calmodulin-dependent protein kinase
[25] = target: Vascular endothelial growth factor receptor 2 (Homo sapiens) (UniProt P35968); assay: Inhibition of human KDR at 100 nM relative to control
[26] = target: Vascular endothelial growth factor receptor 2 (Homo sapiens) (UniProt P35968); assay: Inhibition of human KDR at 1 uM relative to control
[27] = target: Mitogen-activated protein kinase kinase kinase kinase 4 (Homo sapiens) (UniProt O95819); assay: Inhibition of human MAP4K4 at 1 uM relative to control
[28] = target: Mitogen-activated protein kinase 14 (Homo sapiens) (UniProt Q16539); assay: Inhibition of human p38alpha at 1 uM relative to control
Cryptosporidium parvum [29] = assay: Inhibition of Cryptosporidium parvum CDPK1 assessed as increase in thermal stabilization
Cryptosporidium parvum [30] = assay: Inhibition of recombinant Cryptosporidium parvum FIKK assessed as change in melting temperature at 50 uM by differential static light scattering method
Cryptosporidium parvum [31] = assay: Antiparasitic activity against Cryptosporidium parvum Iowa oocysts infected in human HCT8 cells pretreated prior to infection measured after 48 hrs by fluorescein labeled Vicia villosa lectin/Hoechst 33258 staining based epifluorescence microscopic analysis; format: functional, organism-based
Method in brief: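 HCT-8 cells grown in RPMI-1640 with 10% heat-inactivated FBS and penicillin. Three-fold compound dilutions in culture medium were added to confluent cells before about 5500 excysted C. parvum Iowa oocysts per well. After 48 h, cells were fixed with 4% paraformaldehyde and permeabilized. Vacuoles were stained with fluorescein-Vicia villosa lectin (1.33 µg/mL, 1 h, 37 °C) and nuclei with Hoechst 33258, then imaged by epifluorescence microscopy.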

[32] = Ratio of EC50 for antiparasitic activity against Cryptosporidium parvum Iowa oocysts infected in human HCT8 cells to IC50 for recombinant Cryptosporidium parvum FIKK; format: functional, cell-based
[33] = Ratio of EC50 for antiparasitic activity against Cryptosporidium parvum Iowa oocysts infected in human HCT8 cells to IC50 for Cryptosporidium parvum CDPK1; format: functional
Cryptosporidium parvum [34] = assay: Antiparasitic activity against Cryptosporidium parvum isolate AUCP-1 sporozoites infected in human HCT8 cells treated for 24 hrs followed by compound washout and supplemented with fresh medium containing compound at 24 intervals; format: functional, organism-based; conditions: isolate AUCP-1, HCT-8, 24 h
[35] = Permeability in human Caco2 cells; format: ADME, cell-based; conditions: Caco-2, read-out: permeability
[36] = Efflux ratio of permeability in human Caco2 cells; format: ADME, cell-based; conditions: Caco-2
[37] = Cryptosporidium parvum, Iowa, HCT-8, read-out: EC50

Chain of Vascular endothelial growth factor receptor 2 (Homo sapiens) (P35968 whole entry): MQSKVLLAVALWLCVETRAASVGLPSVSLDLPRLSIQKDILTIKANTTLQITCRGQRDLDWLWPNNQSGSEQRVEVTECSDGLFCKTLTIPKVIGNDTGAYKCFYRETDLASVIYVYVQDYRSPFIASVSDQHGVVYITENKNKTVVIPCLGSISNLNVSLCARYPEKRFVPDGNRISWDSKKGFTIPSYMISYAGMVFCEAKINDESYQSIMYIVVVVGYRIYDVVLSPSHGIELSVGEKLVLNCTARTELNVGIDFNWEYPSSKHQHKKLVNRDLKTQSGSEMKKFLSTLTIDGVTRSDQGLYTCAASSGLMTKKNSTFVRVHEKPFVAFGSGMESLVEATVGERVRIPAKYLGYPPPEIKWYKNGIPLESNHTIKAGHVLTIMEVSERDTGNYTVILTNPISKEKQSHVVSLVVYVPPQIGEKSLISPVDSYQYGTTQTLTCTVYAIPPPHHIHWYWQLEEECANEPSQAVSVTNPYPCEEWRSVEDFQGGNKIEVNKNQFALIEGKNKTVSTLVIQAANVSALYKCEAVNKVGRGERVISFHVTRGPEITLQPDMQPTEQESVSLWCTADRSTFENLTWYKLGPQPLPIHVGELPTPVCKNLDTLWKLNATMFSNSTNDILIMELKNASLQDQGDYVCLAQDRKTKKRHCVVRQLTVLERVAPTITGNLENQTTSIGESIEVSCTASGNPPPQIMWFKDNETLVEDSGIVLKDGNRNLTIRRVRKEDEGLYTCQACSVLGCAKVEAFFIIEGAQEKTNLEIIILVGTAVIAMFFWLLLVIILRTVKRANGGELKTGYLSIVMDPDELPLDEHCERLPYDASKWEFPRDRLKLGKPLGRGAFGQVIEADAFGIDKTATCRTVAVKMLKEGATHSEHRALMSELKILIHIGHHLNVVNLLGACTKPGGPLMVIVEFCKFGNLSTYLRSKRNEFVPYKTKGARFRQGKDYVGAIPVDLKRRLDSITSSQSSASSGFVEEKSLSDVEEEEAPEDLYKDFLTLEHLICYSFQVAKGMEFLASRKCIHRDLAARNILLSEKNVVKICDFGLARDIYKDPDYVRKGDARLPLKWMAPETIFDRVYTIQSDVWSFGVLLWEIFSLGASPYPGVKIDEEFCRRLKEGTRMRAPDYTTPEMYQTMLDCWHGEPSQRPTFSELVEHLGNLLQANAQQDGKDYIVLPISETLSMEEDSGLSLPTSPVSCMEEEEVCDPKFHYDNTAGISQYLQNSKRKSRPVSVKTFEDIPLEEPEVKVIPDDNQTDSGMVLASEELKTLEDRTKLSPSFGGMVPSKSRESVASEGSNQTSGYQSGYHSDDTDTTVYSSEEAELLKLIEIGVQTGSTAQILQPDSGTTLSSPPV
Chain of Cgd5_820 protein (Cryptosporidium parvum) (F0X4H1 as listed by the source): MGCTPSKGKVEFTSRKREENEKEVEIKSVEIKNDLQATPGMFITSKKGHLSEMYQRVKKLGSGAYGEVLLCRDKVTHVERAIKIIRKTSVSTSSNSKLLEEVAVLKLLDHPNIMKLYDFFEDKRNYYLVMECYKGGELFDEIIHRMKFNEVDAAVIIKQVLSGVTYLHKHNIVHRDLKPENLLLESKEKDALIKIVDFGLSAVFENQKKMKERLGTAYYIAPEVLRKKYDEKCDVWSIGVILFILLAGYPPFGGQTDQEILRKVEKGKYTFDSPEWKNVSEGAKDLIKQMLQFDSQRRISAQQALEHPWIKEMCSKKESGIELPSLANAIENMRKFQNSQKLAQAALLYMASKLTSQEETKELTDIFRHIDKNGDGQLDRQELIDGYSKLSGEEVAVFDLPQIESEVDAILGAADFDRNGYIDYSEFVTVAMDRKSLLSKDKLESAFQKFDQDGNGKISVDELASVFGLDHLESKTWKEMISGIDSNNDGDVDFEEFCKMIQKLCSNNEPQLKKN
Chain of Cgd5_820 protein (F0X4H1 whole entry, the tested form may be a part): as the sequence (F0X4H1 as listed by the source) above
Chain of Cell division control protein 28, putative (A3FPL9 whole entry): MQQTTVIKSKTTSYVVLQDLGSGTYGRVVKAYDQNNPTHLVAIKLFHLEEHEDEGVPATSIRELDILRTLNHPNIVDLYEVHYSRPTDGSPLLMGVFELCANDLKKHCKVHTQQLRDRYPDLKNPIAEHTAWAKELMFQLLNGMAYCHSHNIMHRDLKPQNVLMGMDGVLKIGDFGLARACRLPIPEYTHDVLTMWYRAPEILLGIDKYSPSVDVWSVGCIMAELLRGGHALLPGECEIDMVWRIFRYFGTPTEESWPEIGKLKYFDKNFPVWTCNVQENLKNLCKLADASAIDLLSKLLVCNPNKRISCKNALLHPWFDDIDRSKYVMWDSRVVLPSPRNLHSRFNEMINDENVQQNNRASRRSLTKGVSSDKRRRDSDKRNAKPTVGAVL
Chain of Cell division control protein 28, putative (Cryptosporidium parvum (strain Iowa II)) (A3FPL9 as listed by the source): as the sequence (A3FPL9 whole entry) above
Chain of Calcium/calmodulin-dependent protein kinase with a kinase domain and 4 calmodulin like EF hands (Q5CYL9 whole entry, the tested form may be a part): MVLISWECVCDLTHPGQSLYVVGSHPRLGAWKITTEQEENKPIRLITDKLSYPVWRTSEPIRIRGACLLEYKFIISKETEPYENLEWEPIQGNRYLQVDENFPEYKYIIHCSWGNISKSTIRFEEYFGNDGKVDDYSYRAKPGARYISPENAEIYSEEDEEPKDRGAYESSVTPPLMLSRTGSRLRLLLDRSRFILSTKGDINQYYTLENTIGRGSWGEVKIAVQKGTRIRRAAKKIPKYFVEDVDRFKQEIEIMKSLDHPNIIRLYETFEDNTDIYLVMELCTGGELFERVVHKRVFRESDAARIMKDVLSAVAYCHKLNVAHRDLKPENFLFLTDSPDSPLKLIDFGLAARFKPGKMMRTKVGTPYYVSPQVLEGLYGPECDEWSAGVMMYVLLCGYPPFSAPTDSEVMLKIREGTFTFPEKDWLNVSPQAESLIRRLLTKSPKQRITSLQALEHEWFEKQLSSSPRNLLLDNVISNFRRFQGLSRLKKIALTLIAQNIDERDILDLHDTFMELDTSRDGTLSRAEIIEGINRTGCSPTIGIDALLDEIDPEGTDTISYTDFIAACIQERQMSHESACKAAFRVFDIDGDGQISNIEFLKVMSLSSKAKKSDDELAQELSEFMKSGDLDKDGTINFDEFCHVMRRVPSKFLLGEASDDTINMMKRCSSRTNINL
Chain of Calcium/calmodulin-dependent protein kinase with a kinase domain and 4 calmodulin like EF hands (Cryptosporidium parvum (strain Iowa II)) (Q5CYL9 as listed by the source): as the sequence (Q5CYL9 whole entry, the tested form may be a part) above
Chain of Mitogen-activated protein kinase 14 (Homo sapiens) (Q16539 whole entry): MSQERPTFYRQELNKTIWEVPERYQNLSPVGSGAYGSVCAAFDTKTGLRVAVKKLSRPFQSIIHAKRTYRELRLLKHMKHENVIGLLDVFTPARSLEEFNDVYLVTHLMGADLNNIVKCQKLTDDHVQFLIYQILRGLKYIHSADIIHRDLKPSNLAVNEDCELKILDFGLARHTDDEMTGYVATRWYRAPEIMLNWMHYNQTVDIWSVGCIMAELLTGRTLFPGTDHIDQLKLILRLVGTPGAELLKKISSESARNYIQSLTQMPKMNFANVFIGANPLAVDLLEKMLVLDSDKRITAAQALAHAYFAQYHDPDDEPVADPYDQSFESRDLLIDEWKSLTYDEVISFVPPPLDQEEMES

Nc1nc(-c2ccc(Cl)cc2)c(-c2ccc3ncccc3n2)s1
IC50 [1]: 3260 nM
IC50 [2]: 375 nM

Nc1nc(-c2cccc(Cl)c2)c(-c2ccc3ncccc3n2)s1 [GW780159X]
IC50 [1]: 3 nM
IC50 [2]: 84 nM
ΔTm [3]: < 2 °C
ΔTm [4]: < 2 °C
ΔTm [5]: < 2 °C
ΔTm [6]: < 2 °C
ΔTm (Cryptosporidium parvum [7]): < 2 °C
ΔTm [8]: < 2 °C
ΔTm [9]: < 2 °C
ΔTm [10]: < 2 °C
ΔTm [11]: < 2 °C
ΔTm [12]: < 2 °C
ΔTm [13]: < 2 °C
IC50 [14]: > 10000 nM
IC50 [15]: > 10000 nM
IC50 (Cgd5_820 protein): > 10000 nM
IC50 [16]: > 10000 nM
IC50 [17]: > 10000 nM
IC50 [18]: > 10000 nM
IC50 [19]: > 10000 nM
IC50 [20]: > 10000 nM
IC50 [21]: > 10000 nM
IC50 [22]: > 10000 nM
IC50 [23]: 3 nM
IC50 [24]: > 10000 nM
inhibition [25]: 33%
inhibition [26]: 67%
inhibition [27]: 60%
inhibition [28]: 50%
inhibition (Cryptosporidium parvum [29]): Active
ΔTm (Cryptosporidium parvum [30]): 5.1 °C
EC50 (Cryptosporidium parvum [31]; [37]): 5500 nM
Ratio [32]: 1840
Ratio [33]: 66

CNc1nc(-c2cccc(Cl)c2)c(-c2ccc3ncccc3n2)s1
IC50 [1]: 3600 nM
IC50 [2]: 1510 nM

Nc1nc(-c2ccc(F)c(Cl)c2)c(-c2ccc3ncccc3n2)s1
IC50 [1]: 25 nM
IC50 [2]: 450 nM
ΔTm (Cryptosporidium parvum [30]): 3.6 °C

Nc1nc(-c2ccccc2)c(-c2ccc3ncccc3n2)s1
IC50 [1]: 42 nM
IC50 [2]: 190 nM
ΔTm (Cryptosporidium parvum [30]): 4.2 °C

Nc1nc(-c2ccc(F)cc2)c(-c2ccc3ncccc3n2)s1 [GW785804X]
IC50 [1]: 220 nM
IC50 [2]: 220 nM
ΔTm (Cryptosporidium parvum [30]): 4.7 °C

Nc1nc(-c2cccc(C(F)(F)F)c2)c(-c2ccc3ncccc3n2)s1
IC50 [1]: 1200 nM
IC50 [2]: 350 nM

Nc1nc(-c2cc(Cl)cc(Cl)c2)c(-c2ccc3ncccc3n2)s1
IC50 [1]: > 10000 nM
IC50 [2]: 3500 nM
EC50 (Cryptosporidium parvum [31]): Not Active

CC(=O)Nc1nc(-c2cccc(Cl)c2)c(-c2ccc3ncccc3n2)s1
IC50 [1]: > 10000 nM
IC50 [2]: 330 nM

Cc1ccc(-c2nc(N)sc2-c2ccc3ncccc3n2)cc1C
IC50 [1]: 2900 nM
IC50 [2]: 19 nM
ΔTm (Cryptosporidium parvum [30]): 0.82 °C
EC50 (Cryptosporidium parvum [31]; [37]): 3900 nM
Ratio [32]: 1.3
Ratio [33]: 204

Cc1ccnc2ccc(-c3sc(N)nc3-c3ccc(F)c(Cl)c3)nc12
IC50 [1]: > 10000 nM
IC50 [2]: 400 nM

Nc1nc(-c2ccc(Cl)c(Cl)c2)c(-c2ccc3ncccc3n2)s1
IC50 [1]: 750 nM
IC50 [2]: > 10000 nM

N#Cc1cccc(-c2nc(N)sc2-c2ccc3ncccc3n2)c1
IC50 [1]: 4100 nM
IC50 [2]: 1500 nM

COc1ccc(-c2nc(N)sc2-c2ccc3ncccc3n2)cc1
IC50 [1]: > 10000 nM
IC50 [2]: 2600 nM
ΔTm (Cryptosporidium parvum [30]): 0.4 °C

CC(C)(C)n1nc(-c2cccc3ccccc23)c2c(N)ncnc21
EC50 (Cryptosporidium parvum [34]): 2560 nM
EC50 (Cryptosporidium parvum [31]; [37]): 4100 nM
Ratio [33]: 1

COc1cccc(-c2nc(N)sc2-c2ccc3ncccc3n2)c1
IC50 [1]: 180 nM
IC50 [2]: 260 nM

CCc1cccc(-c2nc(N)sc2-c2ccc3ncccc3n2)c1
IC50 [1]: > 10000 nM
IC50 [2]: 74 nM

Nc1nc(-c2cccc(F)c2)c(-c2ccc3ncccc3n2)s1
IC50 [1]: 220 nM
IC50 [2]: 210 nM
ΔTm (Cryptosporidium parvum [30]): 4.9 °C
EC50 (Cryptosporidium parvum [31]; [37]): 1300 nM
Ratio [32]: 6
Ratio [33]: 6
Papp [35]: 16 ×10⁻⁶ cm/s
efflux ratio [36]: < 1

CC(C)c1cccc(-c2nc(N)sc2-c2ccc3ncccc3n2)c1
IC50 [1]: > 10000 nM
IC50 [2]: > 10000 nM
ΔTm (Cryptosporidium parvum [30]): 1 °C

Cc1cc(-c2nc(N)sc2-c2ccc3ncccc3n2)ccc1F
IC50 [1]: 140 nM
IC50 [2]: 73 nM
